pEC50, pIC50: −log10 of the molar value. Activity calls are given as the source filed them. The calls are words filed in the database; no cut-off is given here.
What was measured:
dengue virus type 2 [1] = experiment: Inhibition of Dengue virus 2 NS5 assessed as reduction in NS5-3' UTR RNA at 25 uM incubated for 1 hr followed by 3' UTR RNA addition and measured after 20 mins by REMSA
In short: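 RNA electrophoretic mobility shift with DENV NS5 at 1.28 μM and RNA at 0.16 μM (RNA/NS5 1:8), compound at 25 μM, 37 °C. Order of addition: compound, then NS5, then RNA. Band shift from complex formation scored on gel.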

dengue virus type 2 [2] = experiment: Inhibition of Dengue virus NS5 RNA-dependent RNA polymerase assessed as reduction in elongation activity at 30 uM incubated for 1 hr relative to control
In short: (§1)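 Purified recombinant full-length DENV2 NS5 polymerase was tested in two formats: primer-independent (de novo initiation) and primer-dependent (elongation). Compound at a single 30 μM; % inhibition reported.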

[3] = Cytotoxicity against human HuH7 cells assessed as reduction in cell viability incubated for 48 hrs by CellTiter Glo Luminescent assay; type: cell-based, Huh-7
In short: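 HuH7 viability was read by CellTiter-Glo luminescence in parallel with the infection dose–response. CC50 is the concentration reducing viability by 50%.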

dengue virus type 2 [4] = experiment: Antiviral activity against Dengue virus 2 EDEN 3295 infected in human HuH7 cells assessed as reduction in virus replication incubated for 48 hrs by plaque reduction assay; type: functional, organism-based; settings: EDEN 3295, Huh-7, 48 h
In short: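 DENV2 EDEN 3295 in human hepatoma HuH7 cells, treated 48 h. Infectious virus quantified by plaque assay. Dose–response from 0.01 to 100 μM after an initial 10 μM screen. EC50 is the concentration giving 50% inhibition of replication, reported as average ± SD of two independent experiments.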

[5] = Selectivity index, ratio of CC50 for human HuH7 cells to EC50 for Zika virus H/PF/2013 infected in human HuH7 cells; type: toxicity, cell-based; settings: read-out: Ratio CC50/EC50
In short: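 Selectivity index is CC50 (CellTiter-Glo, HuH7) divided by EC50 (plaque assay, ZIKV H/PF/2013, 24 h, HuH7).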

[6] = Selectivity index, ratio of CC50 for human HuH7 cells to EC50 for Dengue virus 2 EDEN 3295 infected in human HuH7 cells; type: toxicity, cell-based; settings: read-out: Ratio CC50/EC50
In short: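 Selectivity index is CC50 (CellTiter-Glo, HuH7) divided by EC50 (plaque assay, DENV2 EDEN 3295, 48 h, HuH7).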

Zika virus = experiment: Antiviral activity against Zika virus H/PF/2013 infected in human HuH7 cells assessed as reduction in virus replication incubated for 24 hrs by plaque reduction assay; type: functional, organism-based; settings: H/PF/2013, Huh-7, 24 h
In short: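 ZIKV H/PF/2013 in HuH7 cells, treated 24 h. Titres read by plaque assay. EC50 is the concentration giving 50% inhibition of replication, reported as average ± SD of two independent experiments.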

[7] = Inhibition of Dengue virus NS5 RNA-dependent RNA polymerase assessed as reduction in elongation activity incubated for 1 hr; set-up: species or system dengue virus type 2
In short: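 Elongation (primer-dependent) activity of purified recombinant full-length DENV2 NS5 was measured over a concentration series with fluorescence read-out. Compound-only wells corrected for autofluorescence. IC50 is 50% inhibition of elongation, average ± SD from one experiment in duplicate.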

dengue virus type 4 = experiment: Antiviral activity against Dengue virus 4 infected in human HuH7 cells assessed as reduction in virus replication incubated for 48 hrs by plaque reduction assay; type: functional, organism-based; settings: Huh-7, 48 h
dengue virus type 1 = experiment: Antiviral activity against Dengue virus 1 infected in human HuH7 cells assessed as reduction in virus replication incubated for 48 hrs by plaque reduction assay; type: functional, organism-based; settings: Huh-7, 48 h
dengue virus type 3 = experiment: Antiviral activity against Dengue virus 3 infected in human HuH7 cells assessed as reduction in virus replication incubated for 48 hrs by plaque reduction assay; type: functional, organism-based; settings: Huh-7, 48 h
[8] = Inhibition of Dengue virus full length NS2b-NS3/NS5 interaction incubated for 1 hr by ELISA
In short: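 Competitive ELISA measuring DENV NS3–NS5 binding across compound concentrations. IC50 reported as average ± SD from one experiment in duplicate.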

dengue virus type 2 [9] = experiment: Inhibition of Dengue virus NS5 RNA-dependent RNA polymerase assessed as reduction in de novo initiation activity at 30 uM incubated for 1 hr relative to control; in short: as §1
dengue virus type 2 [10] = experiment: Antiviral activity against Dengue virus 2 EDEN 3295 infected in human HuH7 cells assessed as reduction in viral titer at 10 uM over 10 passage incubated for 72 hrs by resistance development assay relative to control; type: functional; settings: EDEN 3295, Huh-7, 72 h
In short: (§2)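 Resistance selection: DENV2-infected HuH7 cells were passaged under rising compound concentrations, 72 h per passage, up to P10. P10 viruses (parental or resistant clone) were expanded in C6/36 insect cells. Susceptibility was then tested in HuH7 at a single 10 μM dose, read as viral titer reduction versus control. Two independent experiments in duplicate; average ± SD.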

dengue virus type 2 [11] = experiment: Antiviral activity against Dengue virus 2 EDEN 3295 clone 4_R infected in human HuH7 cells assessed as reduction in viral titer over 10 passages incubated for 72 hrs by resistance development assay; type: functional, organism-based; settings: EDEN 3295, Huh-7, 72 h
In short: (§3)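 Virus came from HuH7 serial passage under increasing compound concentrations (72 h each, to P10) and was expanded in C6/36 cells. P10 parental DENV2 or resistant-clone virus was then tested dose-dependently in HuH7 cells with 48 h compound treatment, measuring viral inhibition. Single experiment with duplicates.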

dengue virus type 2 [12] = experiment: Antiviral activity against Dengue virus 2 EDEN 3295 clone 4_R infected in human HuH7 cells assessed as reduction in viral titer at 10 uM over 10 passage incubated for 72 hrs by resistance development assay relative to control; type: functional; settings: EDEN 3295, Huh-7, 72 h; in short: as §2
dengue virus type 2 [13] = experiment: Antiviral activity against Dengue virus 2 EDEN 3295 infected in human HuH7 cells assessed as reduction in viral titer over 10 passages incubated for 72 hrs by resistance development assay; type: functional, organism-based; settings: EDEN 3295, Huh-7, 72 h; in short: as §3

SMILES | inhibition (dengue virus type 2 [1]) | inhibition (dengue virus type 2 [2]) [%] | CC50 at 48 h [3] [µM] | pEC50 (dengue virus type 2 [4]) | selectivity ratio [5] | selectivity ratio [6] | pEC50 (Zika virus) | pIC50 [7] | pEC50 (dengue virus type 4) | pEC50 (dengue virus type 1) | pEC50 (dengue virus type 3) | pIC50 [8] | inhibition (dengue virus type 2 [9]) [%] | inhibition at 10 µM (dengue virus type 2 [10]) [%] | pEC50 (dengue virus type 2 [11]) | inhibition at 10 µM (dengue virus type 2 [12]) [%] | pEC50 (dengue virus type 2 [13])
O=c1c(-c2ccccc2)ccc2sc3ccc(OC4CCCCC4)cc3n12 | inactive | 6.3 |  |  |  |  |  |  |  |  |  |  |  |  |  |  | 
O=C(NCc1ccccc1)c1cc(-c2ccccc2)c(=O)n2c1sc1ccc(OC3CCCCC3)cc12 |  | 31.2 |  |  |  |  |  |  |  |  |  |  |  |  |  |  | 
C#C[C@@]1(O)[C@H](O)[C@@H](CO)O[C@H]1n1ccc2c(N)ncnc21 |  |  | 100 | 6.00 | > 100 | 100 | 6.70 |  |  |  |  |  |  |  |  |  | 
O=C(NCc1ccc(O)cc1)c1cc(-c2ccccc2)c(=O)n2c1sc1ccc(OC3CCCCC3)cc12 | inactive | 44.8 | > 100 | 5.74 | > 100 | > 50 | 6.00 |  |  |  |  |  |  |  |  |  | 
O=C(N[C@@H](Cc1cccc(O)c1)C(=O)O)c1cc(-c2ccccc2)c(=O)n2c1sc1ccc(OC3CCCCC3)cc12 |  | 94.1 | > 100 | 5.54 | > 100 | > 30 | 6.10 | 4.84 | 5.23 | 5.49 | 5.37 | 4.74 | 12.6 |  |  |  | 
O=C(N[C@@H](CO)C(=O)O)c1cc(-c2ccccc2)c(=O)n2c1sc1ccc(OC3CCCCC3)cc12 |  | 97.5 |  |  |  |  |  | 4.70 |  |  |  |  | 44.8 |  |  |  | 
O=C(N[C@@H](Cc1ccc(O)cc1)C(=O)O)c1cc(-c2ccccc2)c(=O)n(-c2cccc(OC3CCCCC3)c2)c1 |  | 72.1 |  |  |  |  |  | 4.09 |  |  |  |  | 36.4 |  |  |  | 
O=C(O)CCNC(=O)c1cc(-c2ccccc2)c(=O)n2c1sc1ccc(OC3CCCCC3)cc12 | Active | 77.6 | > 100 | 5.46 | > 100 | > 30 | 6.00 | 4.42 | 5.16 | 5.15 | 5.11 | 4.63 |  | 80 | 4.94 | 20 | 5.28
O=C(N[C@@H](Cc1ccc(O)cc1)C(=O)O)c1cc(-c2ccccc2)c(=O)n2c1sc1ccc(OC3CCCCC3)cc12 |  | 93 | > 100 | 5.68 | > 100 | > 50 | 6.40 | 5.04 | 5.77 | 5.55 | 5.55 | 4.37 | 40.7 |  |  |  | 
O=C(NCCO)c1cc(-c2ccccc2)c(=O)n2c1sc1ccc(OC3CCCCC3)cc12 |  | 63.3 | 86.3 | 5.72 | 43 | 43 | 5.74 |  |  |  |  |  | 10 |  |  |  | 
O=C(N[C@@H](Cc1ccc(O)cc1)C(=O)O)c1cc(-c2ccccc2)c(=O)n2c1sc1ccc(OC3CCCCCC3)cc12 |  | 92.1 | 100 | 5.43 | > 50 | 30 | 5.80 | 5.02 |  |  |  | 4.47 | 30.5 |  |  |  | 
Cn1cc(C(=O)N[C@@H](Cc2ccc(O)cc2)C(=O)O)cc(-c2ccccc2)c1=O |  | 70.2 |  |  |  |  |  |  |  |  |  |  | 35.6 |  |  |  | 
